Laboratory results as given in ChEMBL document CHEMBL1772990, “Biomimetic syntheses and antiproliferative activities of racemic, natural (-), and unnnatural (+) glyceollin I” (2011).

What was measured:
DU-145 = assay: Antiproliferative activity against androgen receptor-deficient human DU145 cells incubated with 0.6 nM of estradiol and 0.7 nM of testosterone after 48 hrs by sulforhodamine B assay; type: functional; conditions: DU-145, 48 h
In short: (§1)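 Sulforhodamine B growth assay with 48 h agent exposure at 37 °C in 5% CO2. Seeding densities were preset to give exponential growth with final OD below 2.0. Percent growth was taken from OD versus matched vehicle-only (0.25% DMSO) controls. GI50 came from a Hill equation fit, with values averaging eight sets of duplicate wells across a concentration range.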

[1] = Antiproliferative activity against estrogen receptor-deficient human NCI-ADR-RES cells incubated with 100 nM of estradiol and 0.07 nM of testosterone after 48 hrs by sulforhodamine B assay in presence of fetal bovine serum and NuSerum; type: functional
In short: (§2)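 High-E2 condition: cells were seeded as for the intermediate-E2 tests. Agents were added in 5% FBS/5% NuSerum medium with E2 added to give 100 nM final during exposure. After 48 h at 37 °C in 5% CO2, sulforhodamine B staining gave percent of matched 0.25% DMSO vehicle-control growth. GI50 came from a Hill equation fit, averaging eight sets of duplicate wells.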

[2] = Antiproliferative activity against estrogen receptor-deficient human NCI-ADR-RES cells incubated with 0.06 nM of estradiol and 0.07 nM of testosterone after 48 hrs by sulforhodamine B assay in presence of fetal bovine serum and NuSerum; type: functional; in short: as §1
MCF7 [3] = assay: Antiproliferative activity against human MCF7 cells expressing estrogen receptor incubated with 0.06 nM of estradiol and 0.07 nM of testosterone after 48 hrs by sulforhodamine B assay in presence of fetal bovine serum and NuSerum; type: functional; conditions: MCF7, 48 h; in short: as §1
MCF7 [4] = assay: Antiproliferative activity against human MCF7 cells expressing estrogen receptor incubated with 0.003 nM of estradiol and 0.01 nM of testosterone after 48 hrs by sulforhodamine B assay in presence of 5% fetal bovine serum; type: functional; conditions: MCF7, 48 h
In short: (§3)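 Low-E2 condition: MCF7 and NCI-ADR-RES cells were precultured at least 4 days in RPMI with 5% FBS and no NuSerum, then seeded in it at 3500 and 6000 cpw. MCF12A cells were seeded at 1600 cpw in their maintenance medium (DMEM/F-12 with insulin, hydrocortisone, EGF, cholera toxin, 5% FBS). Agents were added in 5% FBS RPMI. After 48 h, growth was read by sulforhodamine B OD versus 0.25% DMSO controls, with GI50 from a Hill fit.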

LNCaP = assay: Antiproliferative activity against human LNCAP cells expressing androgen receptor incubated with 0.6 nM of estradiol and 0.7 nM of testosterone after 48 hrs by sulforhodamine B assay; type: functional; in short: as §1
MCF-12A [5] = assay: Antiproliferative activity against estrogen receptor-deficient human MCF12A cells incubated with 0.003 nM of estradiol and 0.01 nM of testosterone after 48 hrs by sulforhodamine B assay in presence of 5% fetal bovine serum; type: functional; in short: as §3
[6] = Antiproliferative activity against estrogen receptor-deficient human NCI-ADR-RES cells incubated with 0.003 nM of estradiol and 0.01 nM of testosterone after 48 hrs by sulforhodamine B assay in presence of 5% fetal bovine serum; type: functional; in short: as §3
MCF7 [7] = assay: Antiproliferative activity against human MCF7 cells expressing estrogen receptor incubated with 100 nM of estradiol and 0.07 nM of testosterone after 48 hrs by sulforhodamine B assay in presence of fetal bovine serum and NuSerum; type: functional; conditions: MCF7, 48 h; in short: as §2
MCF-12A [8] = assay: Antiproliferative activity against estrogen receptor-deficient human MCF12A cells incubated with 0.06 nM of estradiol and 0.07 nM of testosterone after 48 hrs by sulforhodamine B assay in presence of fetal bovine serum and NuSerum; type: functional; in short: as §1
PC-3 = assay: Antiproliferative activity against androgen receptor-deficient human PC3 cells incubated with 0.6 nM of estradiol and 0.7 nM of testosterone after 48 hrs by sulforhodamine B assay; type: functional; conditions: PC-3, 48 h; in short: as §1
MCF-12A [9] = assay: Antiproliferative activity against estrogen receptor-deficient human MCF12A cells incubated with 100 nM of estradiol and […] of testosterone after 48 hrs by sulforhodamine B assay in presence of fetal bovine serum and NuSerum

| Compound | GI50 (DU-145) | GI50 (MCF7 [3]) | GI50 (MCF7 [4]) | GI50 (LNCaP) | GI50 (MCF7 [7]) | GI50 (PC-3) | GI50 [1] | GI50 [2] | GI50 (MCF-12A [5]) | GI50 [6] | GI50 (MCF-12A [8]) | GI50 (MCF-12A [9]) |
| --- | --- | --- | --- | --- | --- | --- | --- | --- | --- | --- | --- | --- |
| CC1(C)C=Cc2c(ccc3c2OC[C@]2(O)c4ccc(O)cc4O[C@H]32)O1 | 57.5 µM | 24 µM | 22.9 µM | 27.5 µM | 21.4 µM | 47.9 µM | 30.2 µM | 44.7 µM | 38 µM | 42.7 µM | 38.9 µM | 46.8 µM |
| CCC(=C(c1ccc(O)cc1)c1ccc(OCCN(C)C)cc1)c1ccccc1 | 10.7 µM | 1.91 µM | 1.41 µM | 8.32 µM | 3.47 µM | 7.59 µM | 7.76 µM | 6.17 µM | 3.31 µM | 4.47 µM | 3.89 µM | 3.24 µM |
| C[C@]12CC[C@@H]3c4ccc(O)cc4C[C@@H](CCCCCCCCC[S+]([O-])CCCC(F)(F)C(F)(F)F)[C@H]3[C@@H]1CC[C@@H]2O (some centres undefined) [FULVESTRANT] | > 100 µM | 158 µM | < 0.01 µM | 398 µM | 794 µM | > 100 µM | > 100 µM | > 100 µM | > 100 µM | > 100 µM | > 100 µM | > 100 µM |
| O=c1c(-c2ccc(O)cc2)coc2cc(O)cc(O)c12 [GENISTEIN] | 50.1 µM | 45.7 µM | 61.7 µM | 38.9 µM | 52.5 µM | 42.7 µM | 26.9 µM | 17 µM | 32.4 µM | 32.4 µM | 21.9 µM | 30.2 µM |

The next lines start with results.

| GI50 (DU-145) | GI50 (MCF7 [3]) | GI50 (MCF7 [4]) | GI50 (LNCaP) | GI50 (MCF7 [7]) | GI50 (PC-3) | Compound | GI50 [1] | GI50 [2] | GI50 (MCF-12A [5]) | GI50 [6] | GI50 (MCF-12A [8]) | GI50 (MCF-12A [9]) |
| --- | --- | --- | --- | --- | --- | --- | --- | --- | --- | --- | --- | --- |
| 13.8 µM | 2.95 µM | 2.29 µM | 10 µM | 5.62 µM | 11 µM | CC/C(=C(\c1ccccc1)c1ccc(OCCN(C)C)cc1)c1ccccc1 [TAMOXIFEN] | 11.5 µM | 9.55 µM | 5.75 µM | 5.75 µM | 6.92 µM | 5.75 µM |
| 29.5 µM | 20 µM | 17.4 µM | 12.9 µM | 18.2 µM | 32.4 µM | CC1(C)C=Cc2c(ccc3c2OCC2(O)c4ccc(O)cc4OC32)O1 (racemic) | 45.7 µM | 37.2 µM | 47.9 µM | 41.7 µM | 45.7 µM | 51.3 µM |
| 36.3 µM | 13.8 µM | 13.2 µM | 11.5 µM | 15.1 µM | 30.9 µM | CC1(C)C=Cc2c(ccc3c2OC[C@@]2(O)c4ccc(O)cc4O[C@@H]32)O1 [GLYCEOLLIN I] | 29.5 µM | 30.2 µM | 33.1 µM | 24.5 µM | 27.5 µM | 38 µM |
